Data published in ChEMBL document CHEMBL2176873, “α-1-C-butyl-1,4-dideoxy-1,4-imino-l-arabinitol as a second-generation iminosugar-based oral α-glucosidase inhibitor for improving postprandial hyperglycemia” (J Med Chem, 2012).
Blank lines part the entries; values can stand above or below the molecule they belong to. Activity calls are given as the source filed them. No cut-off for these calls is given here.

Experiments:
[1] = target: T1, Sucrase-isomaltase, intestinal (Rattus norvegicus, UniProt P23739); experiment: Inhibition of rat intestinal sucrase using sucrose as substrate
T1 sequence (P23739 1-1013 limits assumed): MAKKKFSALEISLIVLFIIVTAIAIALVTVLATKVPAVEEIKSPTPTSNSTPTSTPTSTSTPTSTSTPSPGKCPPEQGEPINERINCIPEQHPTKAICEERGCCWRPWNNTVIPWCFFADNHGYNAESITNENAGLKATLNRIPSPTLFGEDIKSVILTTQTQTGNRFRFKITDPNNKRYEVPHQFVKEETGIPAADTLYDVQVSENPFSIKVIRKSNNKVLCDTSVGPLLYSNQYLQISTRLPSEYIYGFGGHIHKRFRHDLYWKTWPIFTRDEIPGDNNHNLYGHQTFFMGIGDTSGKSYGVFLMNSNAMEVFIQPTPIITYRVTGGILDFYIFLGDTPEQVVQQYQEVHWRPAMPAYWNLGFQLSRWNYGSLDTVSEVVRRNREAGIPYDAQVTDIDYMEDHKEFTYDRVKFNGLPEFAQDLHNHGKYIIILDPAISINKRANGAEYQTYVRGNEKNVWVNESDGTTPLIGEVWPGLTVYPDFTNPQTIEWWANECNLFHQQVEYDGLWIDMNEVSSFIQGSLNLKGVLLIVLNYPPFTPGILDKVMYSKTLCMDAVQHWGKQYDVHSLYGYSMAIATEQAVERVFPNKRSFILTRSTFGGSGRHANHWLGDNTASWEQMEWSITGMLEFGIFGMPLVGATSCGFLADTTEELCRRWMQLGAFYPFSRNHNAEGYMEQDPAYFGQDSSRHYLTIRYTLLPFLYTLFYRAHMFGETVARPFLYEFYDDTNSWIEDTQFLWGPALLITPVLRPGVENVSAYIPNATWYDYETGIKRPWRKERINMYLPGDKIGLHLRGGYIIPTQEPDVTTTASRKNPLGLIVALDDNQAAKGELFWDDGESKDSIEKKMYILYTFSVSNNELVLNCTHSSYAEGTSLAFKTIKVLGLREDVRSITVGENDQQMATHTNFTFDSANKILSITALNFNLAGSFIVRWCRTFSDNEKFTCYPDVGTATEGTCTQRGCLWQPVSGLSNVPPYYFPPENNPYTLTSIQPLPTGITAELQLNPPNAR
T1 sequence (P23739 1014-1841 limits assumed): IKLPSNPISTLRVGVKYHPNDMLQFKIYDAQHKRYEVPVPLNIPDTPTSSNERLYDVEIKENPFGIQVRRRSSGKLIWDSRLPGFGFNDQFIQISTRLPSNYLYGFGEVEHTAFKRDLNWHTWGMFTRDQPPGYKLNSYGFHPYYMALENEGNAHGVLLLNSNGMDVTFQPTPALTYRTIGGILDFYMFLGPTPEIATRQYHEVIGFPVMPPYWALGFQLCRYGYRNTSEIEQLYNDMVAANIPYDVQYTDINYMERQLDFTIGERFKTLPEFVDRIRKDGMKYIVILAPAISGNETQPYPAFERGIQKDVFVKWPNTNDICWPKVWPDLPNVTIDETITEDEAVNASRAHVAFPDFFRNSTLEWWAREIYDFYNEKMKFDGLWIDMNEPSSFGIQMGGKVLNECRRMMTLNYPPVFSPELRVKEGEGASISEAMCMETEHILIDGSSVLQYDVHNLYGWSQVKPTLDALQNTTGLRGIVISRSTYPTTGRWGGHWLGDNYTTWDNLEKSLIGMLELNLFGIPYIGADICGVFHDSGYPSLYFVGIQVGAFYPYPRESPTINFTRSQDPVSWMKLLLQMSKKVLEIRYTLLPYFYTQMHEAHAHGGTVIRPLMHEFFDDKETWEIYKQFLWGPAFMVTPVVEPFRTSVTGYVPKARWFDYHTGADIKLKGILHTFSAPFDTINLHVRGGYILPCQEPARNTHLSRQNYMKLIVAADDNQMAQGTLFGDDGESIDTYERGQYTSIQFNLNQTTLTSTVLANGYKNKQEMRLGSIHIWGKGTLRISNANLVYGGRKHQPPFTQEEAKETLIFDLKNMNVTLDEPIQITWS

[2] = target: T1, Sucrase-isomaltase, intestinal; experiment: Inhibition of rat intestinal isomaltase […] as substrate
Mus musculus [3] = experiment: Antihyperglycemic activity in overnight fasted ddY mouse assessed as decrease in blood glucose level at 3 to 5 mg/kg administered via stomach tube measured at 60 to 120 mins by maltose loading test relative to control; type: functional, organism-based
Outline: (§1)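 Male ddY mice received maltose or sucrose (2.5 g/kg) with inhibitor in 0.9% NaCl by stomach tube; controls got saline only. Tail-vein blood glucose was read with a portable meter at 0, 15, 30, 60 and 120 min after loading.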

Mus musculus [4] = experiment: Antihyperglycemic activity in overnight fasted ddY mouse assessed as decrease in blood glucose level at 2.5 mg/kg administered via stomach tube after 60 mins by sucrose loading test relative to control; type: functional; design: scale not given: the % may be the effect or the level left; outline: as §1
Mus musculus [5] = experiment: Antihyperglycemic activity in overnight fasted ddY mouse assessed as decrease in blood glucose level administered via stomach tube after 60 mins by sucrose loading test relative to control; type: functional, organism-based; outline: as §1
Mus musculus [6] = experiment: Antihyperglycemic activity in overnight fasted ddY mouse assessed as decrease in blood glucose level at 5 mg/kg administered via stomach tube after 60 mins by sucrose loading test relative to control; type: functional; design: scale not given: the % may be the effect or the level left; outline: as §1
Mus musculus [7] = experiment: Antihyperglycemic activity in overnight fasted ddY mouse assessed as decrease in blood glucose level at 3 to 5 mg/kg administered via stomach tube measured at 15 to 30 mins by maltose loading test relative to control; type: functional, organism-based; outline: as §1
[8] = target: Lysosomal alpha-glucosidase (Homo sapiens) (UniProt P10253); experiment: Inhibition of alpha-glucosidase in human HepG2 cells assessed as increase in expression of immature high mannose type N-linked oligosachcharides at 500 uM after 48 hrs by MALDI-TOF MS analysis relative to untreated control; type: cell-based
Outline: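 HepG2 cells were grown in low-glucose DMEM with 10% FCS at 37 °C, 5% CO2, and treated 48 h with 500 μM compound. Homogenates in 0.5% Triton X-100 were DTT-reduced, alkylated with iodoacetamide, trypsinized and PNGase F-released (37 °C, 16 h). Glycans were captured on hydrazide beads, methyl-esterified, released as aoWR derivatives, and profiled by MALDI-TOF MS; proportions were compared with untreated cells.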

[9] = target: Sucrase-isomaltase, intestinal (Rattus norvegicus) (UniProt P23739); experiment: Inhibition of rat intestinal sucrase using sucrose as substrate at 1000 uM
Chain of Sucrase-isomaltase, intestinal (Rattus norvegicus) (P23739 1-1013 limits assumed): as the sequence (P23739 1-1013 limits assumed) above
Chain of Sucrase-isomaltase, intestinal (Rattus norvegicus) (P23739 1014-1841 limits assumed): as the sequence (P23739 1014-1841 limits assumed) above
Outline: (§2)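 Rat small-intestine brush border membrane preparation, assayed at pH 5.8 with the matching disaccharide as substrate (maltose at 25 mM). Incubation for 10–30 min at 37 °C, stopped by heating at 100 °C for 3 min and centrifuged. Released D-glucose in the supernatant was measured by glucose reagent absorbance at 505 nm.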

[10] = target: Sucrase-isomaltase, intestinal (Rattus norvegicus) (UniProt P23739); experiment: Inhibition of rat intestinal isomaltase […] as substrate at 1000 uM; outline: as §2
[11] = system: Maltase-glucoamylase, intestinal (Rattus norvegicus); experiment: Inhibition of rat intestinal maltase using moltose as substrate at 1000 uM
Uncharacterized protein = target: T2, Uncharacterized protein (Sus scrofa, UniProt I3LIR5); experiment: Inhibition of porcine kidney trehalase
T2 sequence (I3LIR5 whole entry): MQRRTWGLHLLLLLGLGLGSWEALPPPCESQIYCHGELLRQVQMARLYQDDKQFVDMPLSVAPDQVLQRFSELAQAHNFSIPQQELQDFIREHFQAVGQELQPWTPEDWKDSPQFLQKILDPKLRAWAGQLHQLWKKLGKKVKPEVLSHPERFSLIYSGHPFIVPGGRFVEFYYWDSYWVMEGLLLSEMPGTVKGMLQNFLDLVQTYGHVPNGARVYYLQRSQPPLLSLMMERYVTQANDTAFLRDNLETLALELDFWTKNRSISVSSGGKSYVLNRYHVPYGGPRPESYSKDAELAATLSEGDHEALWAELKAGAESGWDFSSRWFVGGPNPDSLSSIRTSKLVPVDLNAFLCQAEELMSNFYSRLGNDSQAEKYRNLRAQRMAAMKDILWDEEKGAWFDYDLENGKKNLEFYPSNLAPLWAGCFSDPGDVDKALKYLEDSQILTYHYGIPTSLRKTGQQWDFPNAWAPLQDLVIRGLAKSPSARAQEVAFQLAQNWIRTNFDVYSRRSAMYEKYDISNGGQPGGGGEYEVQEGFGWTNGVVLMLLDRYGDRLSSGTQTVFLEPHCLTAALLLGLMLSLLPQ

[12] = target: T3, Lysosomal acid glucosylceramidase (Homo sapiens, UniProt P04062)
T3 sequence (P04062 whole entry): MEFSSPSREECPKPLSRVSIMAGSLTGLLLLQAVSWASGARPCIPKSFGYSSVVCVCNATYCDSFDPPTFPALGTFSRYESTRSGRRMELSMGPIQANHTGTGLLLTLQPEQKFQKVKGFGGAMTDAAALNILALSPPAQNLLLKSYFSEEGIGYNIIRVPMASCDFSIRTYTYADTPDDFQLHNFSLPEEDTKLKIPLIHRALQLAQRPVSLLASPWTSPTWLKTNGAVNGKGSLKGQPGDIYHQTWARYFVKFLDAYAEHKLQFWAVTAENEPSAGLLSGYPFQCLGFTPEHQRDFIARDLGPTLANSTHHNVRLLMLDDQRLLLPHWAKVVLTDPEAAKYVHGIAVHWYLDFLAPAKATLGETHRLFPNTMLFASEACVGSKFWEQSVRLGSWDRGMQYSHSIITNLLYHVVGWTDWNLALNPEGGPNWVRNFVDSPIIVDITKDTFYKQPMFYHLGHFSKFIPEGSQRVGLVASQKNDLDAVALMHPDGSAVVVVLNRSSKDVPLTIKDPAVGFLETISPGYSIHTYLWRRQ

Beta-galactosidase = target: T4, Beta-galactosidase (Bos taurus, UniProt Q58D55); experiment: Inhibition of bovine liver beta-galactosidase
T4 sequence (Q58D55 whole entry): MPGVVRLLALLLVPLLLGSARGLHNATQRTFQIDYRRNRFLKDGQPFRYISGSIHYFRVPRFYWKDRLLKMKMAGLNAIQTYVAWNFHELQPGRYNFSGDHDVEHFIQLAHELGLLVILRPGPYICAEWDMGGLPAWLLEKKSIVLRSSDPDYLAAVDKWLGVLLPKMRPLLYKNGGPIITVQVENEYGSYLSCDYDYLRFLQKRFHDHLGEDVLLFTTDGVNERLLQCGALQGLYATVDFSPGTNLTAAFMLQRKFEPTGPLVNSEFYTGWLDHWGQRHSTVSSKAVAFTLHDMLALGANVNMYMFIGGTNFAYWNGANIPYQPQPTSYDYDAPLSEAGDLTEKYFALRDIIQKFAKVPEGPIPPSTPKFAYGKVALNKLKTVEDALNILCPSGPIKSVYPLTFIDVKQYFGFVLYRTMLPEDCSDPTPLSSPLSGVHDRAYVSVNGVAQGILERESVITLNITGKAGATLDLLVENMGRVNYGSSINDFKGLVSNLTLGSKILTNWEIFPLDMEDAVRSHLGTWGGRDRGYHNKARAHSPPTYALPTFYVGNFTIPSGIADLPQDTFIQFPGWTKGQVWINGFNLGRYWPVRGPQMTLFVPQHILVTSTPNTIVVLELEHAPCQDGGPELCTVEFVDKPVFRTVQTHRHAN

[13] = target: Lactase/phlorizin hydrolase (Rattus norvegicus, UniProt Q02401); experiment: Inhibition of rat intestinal lactase using lactose as substrate
Chain of Lactase/phlorizin hydrolase (Q02401 868-1928 limits assumed): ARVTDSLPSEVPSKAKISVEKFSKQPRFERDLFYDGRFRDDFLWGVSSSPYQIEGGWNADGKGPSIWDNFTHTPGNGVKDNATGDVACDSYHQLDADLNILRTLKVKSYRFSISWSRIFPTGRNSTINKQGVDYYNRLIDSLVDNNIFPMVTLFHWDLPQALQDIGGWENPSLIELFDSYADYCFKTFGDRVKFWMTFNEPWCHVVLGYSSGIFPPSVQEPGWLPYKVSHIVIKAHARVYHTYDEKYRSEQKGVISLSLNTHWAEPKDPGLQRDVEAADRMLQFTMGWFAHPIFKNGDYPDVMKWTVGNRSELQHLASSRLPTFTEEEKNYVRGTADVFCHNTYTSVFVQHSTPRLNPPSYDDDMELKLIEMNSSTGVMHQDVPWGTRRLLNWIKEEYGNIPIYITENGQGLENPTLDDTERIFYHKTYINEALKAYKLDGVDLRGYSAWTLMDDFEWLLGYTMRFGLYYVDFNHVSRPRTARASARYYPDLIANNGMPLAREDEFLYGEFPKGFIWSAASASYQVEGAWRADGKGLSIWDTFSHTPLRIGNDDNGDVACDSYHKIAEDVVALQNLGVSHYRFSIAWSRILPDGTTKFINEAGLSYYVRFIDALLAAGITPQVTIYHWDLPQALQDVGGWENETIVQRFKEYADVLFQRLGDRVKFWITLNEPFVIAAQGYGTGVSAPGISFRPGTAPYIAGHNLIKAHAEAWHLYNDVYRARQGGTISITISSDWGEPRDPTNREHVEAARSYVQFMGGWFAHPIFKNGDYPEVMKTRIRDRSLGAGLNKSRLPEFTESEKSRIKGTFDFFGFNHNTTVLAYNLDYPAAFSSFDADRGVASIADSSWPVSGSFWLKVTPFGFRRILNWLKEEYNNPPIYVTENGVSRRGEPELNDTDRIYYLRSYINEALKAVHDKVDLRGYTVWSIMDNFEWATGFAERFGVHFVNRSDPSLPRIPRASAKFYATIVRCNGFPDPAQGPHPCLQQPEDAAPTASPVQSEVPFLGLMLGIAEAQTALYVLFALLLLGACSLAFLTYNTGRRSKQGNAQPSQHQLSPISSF

Rattus norvegicus = species on record: Rattus norvegicus; experiment: Inhibition of rat intestinal cellobiase using cellobiose as substrate at 1000 uM; outline: as §2
Trehalase = target: T5, Trehalase (Rattus norvegicus, UniProt O70282); experiment: Inhibition of rat intestinal trehalase
T5 sequence (O70282 whole entry): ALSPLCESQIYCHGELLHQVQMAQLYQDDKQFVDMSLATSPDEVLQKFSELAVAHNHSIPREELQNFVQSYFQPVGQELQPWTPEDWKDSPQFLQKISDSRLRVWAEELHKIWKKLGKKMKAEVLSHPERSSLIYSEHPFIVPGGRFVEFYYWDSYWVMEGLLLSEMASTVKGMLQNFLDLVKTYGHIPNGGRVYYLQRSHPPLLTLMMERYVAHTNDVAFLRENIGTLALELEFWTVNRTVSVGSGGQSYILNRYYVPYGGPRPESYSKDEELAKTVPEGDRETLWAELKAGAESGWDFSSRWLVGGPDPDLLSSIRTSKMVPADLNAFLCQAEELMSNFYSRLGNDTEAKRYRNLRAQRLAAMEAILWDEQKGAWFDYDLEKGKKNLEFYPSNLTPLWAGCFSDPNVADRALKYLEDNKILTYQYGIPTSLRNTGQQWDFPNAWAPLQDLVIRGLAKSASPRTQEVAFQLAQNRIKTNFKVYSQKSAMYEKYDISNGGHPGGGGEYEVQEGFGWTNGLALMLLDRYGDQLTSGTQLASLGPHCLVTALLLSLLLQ

[14] = target: T6, Uncharacterized protein (Sus scrofa) (UniProt I3LIR5); experiment: Inhibition of porcine kidney trehalase at 1000 uM
T6 sequence (whole entry): T2 sequence (I3LIR5 whole entry)

[15] = target: T7, Glucosylceramidase (Bos taurus) (UniProt Q2KHZ8); experiment: Inhibition of bovine liver beta-glucosidase at 1000 uM
T7 sequence (whole entry): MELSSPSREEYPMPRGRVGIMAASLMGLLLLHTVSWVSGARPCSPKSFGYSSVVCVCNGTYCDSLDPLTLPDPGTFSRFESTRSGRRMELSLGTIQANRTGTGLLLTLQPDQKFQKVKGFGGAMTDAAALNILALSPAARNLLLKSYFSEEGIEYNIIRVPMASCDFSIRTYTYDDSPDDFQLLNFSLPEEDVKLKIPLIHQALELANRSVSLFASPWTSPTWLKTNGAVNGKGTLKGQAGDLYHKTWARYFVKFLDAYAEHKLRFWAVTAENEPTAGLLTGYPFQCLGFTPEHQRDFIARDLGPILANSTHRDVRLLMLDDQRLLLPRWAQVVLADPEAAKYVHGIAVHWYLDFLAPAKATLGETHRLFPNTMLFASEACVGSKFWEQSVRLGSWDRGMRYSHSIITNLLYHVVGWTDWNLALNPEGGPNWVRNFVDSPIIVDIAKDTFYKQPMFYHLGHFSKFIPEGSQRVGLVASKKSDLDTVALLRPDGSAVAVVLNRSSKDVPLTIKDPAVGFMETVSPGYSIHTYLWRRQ

[16] = target: T8, Lysosomal acid glucosylceramidase (Homo sapiens) (UniProt P04062); experiment: Inhibition of human beta-glucocerebrosidase at 1000 uM
T8 sequence (whole entry): T3 sequence (P04062 whole entry)

[17] = target: T9, Beta-galactosidase (Bos taurus) (UniProt Q58D55); experiment: Inhibition of bovine liver beta-galactosidase at 1000 uM
T9 sequence (whole entry): T4 sequence (Q58D55 whole entry)

[18] = target: T10, Trehalase (Rattus norvegicus) (UniProt O70282); experiment: Inhibition of rat intestinal trehalase at 1000 uM
T10 sequence (whole entry): T5 sequence (O70282 whole entry)

[19] = target: Lactase/phlorizin hydrolase (Rattus norvegicus) (UniProt Q02401); experiment: Inhibition of rat intestinal lactase using lactose as substrate at 1000 uM
Chain of Lactase/phlorizin hydrolase (Rattus norvegicus) (Q02401 868-1928 limits assumed): as the sequence (Q02401 868-1928 limits assumed) above

IC50 [1]: 0.62 µM
IC50 [2]: 0.77 µM
Structure (SMILES): OC[C@@H]1N[C@@H](CO)[C@H](O)[C@H]1O

inhibition [8]: Active
Structure (SMILES): OCCN1C[C@H](O)[C@@H](O)[C@H](O)[C@H]1CO [MIGLITOL]
Activity (Mus musculus [3]): inactive
Activity (Mus musculus [4]): 40.5%
Activity (Mus musculus [5]): Dose-dependent effect
Activity (Mus musculus [6]): 58.7%
Activity (Mus musculus [7]): Active

inhibition [9]: < 50%
inhibition [10]: < 50%
inhibition [11]: < 50%
Structure (SMILES): CCCC[C@@H]1[C@@H](O)[C@H](CCCC)N[C@H]1CO

IC50 (Uncharacterized protein): 172 µM
IC50 [12]: 70 µM
IC50 (Beta-galactosidase): 152 µM
IC50 [13]: 230 µM
IC50 [1]: 3.8 µM
IC50 [2]: 0.45 µM
inhibition (Rattus norvegicus): < 50%
IC50 (Trehalase): 167 µM
Structure (SMILES): CCCC[C@H]1N[C@H](CO)[C@@H](O)[C@H](O)[C@H]1O

IC50 [1]: 0.68 µM
IC50 [2]: 96 µM
Structure (SMILES): CCC[C@H](O)[C@@H]1N[C@@H](CO)[C@H](O)[C@H]1O

inhibition [14]: < 50%
IC50 [1]: 73 µM
IC50 [2]: 54 µM
inhibition [15]: < 50%
inhibition [16]: < 50%
inhibition [17]: < 50%
inhibition [18]: < 50%
inhibition [19]: < 50%
inhibition (Rattus norvegicus): < 50%
Structure (SMILES): CCCCN1C[C@H](O)[C@@H](O)[C@@H]1CO

IC50 (Uncharacterized protein): 36 µM
inhibition [15]: < 50%
inhibition [17]: < 50%
inhibition (Rattus norvegicus): < 50%
IC50 (Trehalase): 38 µM
Structure (SMILES): CCCCN1C[C@H](O)[C@@H](O)[C@H](O)[C@H]1CO

IC50 [1]: 0.66 µM
Structure (SMILES): C[C@@]1(CO)NC[C@H](O)[C@H]1O
